ChEMBL document CHEMBL4304834, “3-Amino-chromanes and Tetrahydroquinolines as Selective 5-HT2B, 5-HT7, or σ1 Receptor Ligands” (ACS Med Chem Lett, 2019)
Active and inactive are the calls of the source. No cut-off for these calls is given here.

Legend:
[1] = molecular target: 5-hydroxytryptamine receptor 5A (Homo sapiens, UniProt P47898); assay: Displacement of [3H]-LSD from human recombinant 5-HT5A receptor expressed in Flp-In CHO cells at 10 uM after 90 mins by microbeta scintillation counting method relative to control; assay type: cell-based
Method in brief: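 Radioligand binding run by the NIMH Psychoactive Drug Screening Program. […] Otherwise Ki comes from sigmoidal curve fits of triplicate measurements in a single experiment, or is averaged over repeated experiments each run in triplicate.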

Homo sapiens [2] = species on record: Homo sapiens; assay: Selectivity index, ratio of Ki for human recombinant 5-HT7A receptor to Ki for human recombinant sigma1 receptor
Homo sapiens [3] = species on record: Homo sapiens; assay: Selectivity index, ratio of Ki for human recombinant adrenergic Alpha2C receptor to Ki for human recombinant sigma1 receptor
Method in brief: (§1)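 Both Ki values in each ratio come from NIMH Psychoactive Drug Screening Program radioligand binding. […] Other targets were given full binding curves, measured in triplicate, and Ki was taken from a sigmoidal curve fit. Some values were repeated in duplicate or triplicate independent experiments.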

Homo sapiens [4] = species on record: Homo sapiens; assay: Selectivity index, ratio of Ki for human recombinant adrenergic Beta3 receptor to Ki for human recombinant sigma1 receptor; method in brief: as §1
[5] = Selectivity index, ratio of Ki for rat brain BZP receptor to Ki for human recombinant sigma1 receptor; method in brief: as §1
Homo sapiens [6] = species on record: Homo sapiens; assay: Selectivity index, ratio of Ki for human recombinant dopamine D1 receptor to Ki for human recombinant sigma1 receptor; method in brief: as §1
Homo sapiens [7] = species on record: Homo sapiens; assay: Selectivity index, ratio of Ki for human recombinant dopamine D4 receptor to Ki for human recombinant sigma1 receptor; method in brief: as §1
Homo sapiens [8] = species on record: Homo sapiens; assay: Selectivity index, ratio of Ki for human recombinant histamine H1 receptor to Ki for human recombinant sigma1 receptor; method in brief: as §1
Homo sapiens [9] = species on record: Homo sapiens; assay: Selectivity index, ratio of Ki for human recombinant Muscarinic acetylcholine M2 receptor to Ki for human recombinant sigma1 receptor; method in brief: as §1
Homo sapiens [10] = species on record: Homo sapiens; assay: Selectivity index, ratio of Ki for human recombinant Muscarinic acetylcholine M5 receptor to Ki for human recombinant sigma1 receptor; method in brief: as §1
Homo sapiens [11] = species on record: Homo sapiens; assay: Selectivity index, ratio of Ki for human recombinant DOR receptor to Ki for human recombinant sigma1 receptor; method in brief: as §1
Homo sapiens [12] = species on record: Homo sapiens; assay: Selectivity index, ratio of Ki for human recombinant KOR receptor to Ki for human recombinant sigma1 receptor; method in brief: as §1
Homo sapiens [13] = species on record: Homo sapiens; assay: Selectivity index, ratio of Ki for human recombinant MOR receptor to Ki for human recombinant sigma1 receptor; method in brief: as §1
661W [14] = assay: Cytotoxicity against mouse 661W cells at 200 uM after 24 hrs by MTT assay; assay type: cell-based
Method in brief: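 661W cells treated 24 h with test agent at 10, 30, 100 and 200 μM. Viability is measured by MTT and compared with nontreated cells.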

661W [15] = assay: Cytoprotective activity in mouse 661W cells assessed as reduction in tBHP-induced ROS level at 30 uM after 2 hrs by […] fluorescent microscopic analysis; assay type: functional, cell-based
Method in brief: (§2)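 661W cells seeded on coverslips for 18 h, then exposed 2 h to 55 μM tBHP with or without test agent or (+)-pentazocine. ROS are detected with CellROX green dye by epifluorescence, with DAPI marking nuclei. Fluorescence intensity is quantified as mean ± SD from three independent experiments, each run in duplicate.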

661W [16] = assay: Cytoprotective activity in mouse 661W cells assessed as reduction in tBHP-induced ROS level at 10 to 30 uM after 2 hrs by […] fluorescent microscopic analysis; assay type: functional, cell-based; method in brief: as §2

5-hydroxytryptamine receptor 5A, sequence (P47898 whole entry): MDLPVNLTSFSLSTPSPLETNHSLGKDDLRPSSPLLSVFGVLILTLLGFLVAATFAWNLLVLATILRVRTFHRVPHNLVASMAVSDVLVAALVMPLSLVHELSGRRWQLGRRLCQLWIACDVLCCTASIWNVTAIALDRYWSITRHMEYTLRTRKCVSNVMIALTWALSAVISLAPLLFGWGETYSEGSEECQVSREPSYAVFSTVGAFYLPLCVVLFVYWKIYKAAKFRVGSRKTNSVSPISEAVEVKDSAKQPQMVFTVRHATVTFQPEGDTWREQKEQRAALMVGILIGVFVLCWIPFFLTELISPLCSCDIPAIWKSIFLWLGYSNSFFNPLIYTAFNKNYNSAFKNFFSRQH

SMILES	inhibition [1]	Ratio Ki (Homo sapiens [2])	Ratio Ki (Homo sapiens [3])	Ratio Ki (Homo sapiens [4])	Ratio Ki [5]	Ratio Ki (Homo sapiens [6])	Ratio Ki (Homo sapiens [7])	Ratio Ki (Homo sapiens [8])	Ratio Ki (Homo sapiens [9])	Ratio Ki (Homo sapiens [10])	Ratio Ki (Homo sapiens [11])	Ratio Ki (Homo sapiens [12])	Ratio Ki (Homo sapiens [13])	Activity (661W [14])	inhibition (661W [15])	inhibition (661W [16])
CC[C@H]1c2cc(C)ccc2OC[C@@]1(C)N (racemic)	< 50%															
COc1cc(OC)c2c(c1)OC[C@@]1(C)NCC[C@@H]21 (racemic)		> 20	> 20	> 20	> 20	> 20	> 20	> 20	> 20	> 20	> 20	> 20	> 20	Non-Toxic	Active	Active
